Results on three molecules are retold here after article PMC12137828 (Nature Communications, 2025).

In one test the target is T1, AtDHAD (Arabidopsis thaliana, UniProt Q9LIR4).
T1 sequence (Q9LIR4 35-608): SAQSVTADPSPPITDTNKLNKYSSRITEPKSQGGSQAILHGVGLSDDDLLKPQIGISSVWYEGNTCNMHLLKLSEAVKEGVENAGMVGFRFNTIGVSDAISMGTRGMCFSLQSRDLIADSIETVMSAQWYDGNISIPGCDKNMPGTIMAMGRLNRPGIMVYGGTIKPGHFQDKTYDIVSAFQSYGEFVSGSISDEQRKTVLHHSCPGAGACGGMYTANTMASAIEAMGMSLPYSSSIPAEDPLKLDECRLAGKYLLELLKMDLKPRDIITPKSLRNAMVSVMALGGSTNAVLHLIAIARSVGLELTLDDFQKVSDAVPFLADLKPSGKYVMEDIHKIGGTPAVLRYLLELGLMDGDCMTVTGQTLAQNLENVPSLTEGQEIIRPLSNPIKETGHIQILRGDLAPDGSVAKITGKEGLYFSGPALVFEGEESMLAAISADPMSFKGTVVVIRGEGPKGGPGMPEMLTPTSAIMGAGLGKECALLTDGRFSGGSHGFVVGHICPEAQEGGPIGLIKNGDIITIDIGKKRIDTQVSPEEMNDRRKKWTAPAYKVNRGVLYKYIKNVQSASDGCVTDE
Put plainly: MST assay, binding affinity. The essentials:
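AtDHAD was expressed in E. coli BL21(DE3) under IPTG induction, with FeCl3 and L-Ara added to stabilise the [2Fe-2S] cluster. It was purified by Ni-NTA anaerobically and lysine-labelled with RED-NHS dye. Ligand from 10−10 to 10−1 M was incubated with 50 nM labelled protein for 30 min at 4 °C in phosphate buffer (0.05% Tween 20, pH 7.4). Excitation was 100% or 40%, with medium MST power. Kd is given as mean ± SD.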

The subject of a further test is cyanobacteria. To be noted: by targeting DHAD ref 3; cited from earlier work.
Test [1] relates to 2-week-old A. thaliana plants. Put plainly: Postemergence treatment of A. thaliana. It counts as in vivo, Arabidopsis thaliana. In short, it runs like this: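 Col-0 seeds were chilled at 4 °C for 3 days and grown in soil pots in a light incubator at 22 °C with an 8 h light/16 h dark cycle. Test compound was dissolved in DMSO and diluted with 0.5% aqueous Tween 80 to a final 200 μg/mL (DMSO below 5%), then applied by foliar spray. Fresh weight inhibition was read out.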

The subject of test [2] is glufosinate-resistant Arabidopsis thaliana. The note with it: 250 µM ref 2; cited from earlier work.

Like-named read-outs stand apart in the source and are kept apart here.

As usually defined, the Kd is the free concentration of one partner at which half of the binding sites on the other are occupied at equilibrium, for simple one-to-one binding. Read a low Kd as higher affinity. Consider `CC(C)(O)C(O)C(=O)O` (stereo not shown) [Substrate (dihydroxyisovalerate), 2,3-dihydroxy-3-methylbutanoic acid], for which binding on AtDHAD (Kd) was characterised by a dissociation constant (Kd) of 5.39 µM. That is a single-digit micromolar value.

In the case of `O=C(O)C(O)C(=O)O` [TA, tartronic acid], the growth of cyanobacteria entry in the test on cyanobacteria is reported as “inhibited the growth of cyanobacteria”. The affinity at AtDHAD (Kd), expressed as Kd, was 507 µM.

In the case of aspterric acid [AA], the “Fresh weight inhibition rate (%)” value in test [1] (200 μg/mL foliar spray, 20 days after treatment) is recorded as 55.96%. In addition, the “symptoms after postemergence treatment of two-week-old plants” value in test [1] (foliar spray, 200 μg/mL) is “cessation of new leaf production and the onset of leaf wilting”. Further, in test [2], the “herbicidal activity against glufosinate-resistant Arabidopsis thaliana” value is reported as “exhibits herbicidal activity”. The same molecule came in with an equilibrium dissociation constant (Kd) on AtDHAD of 3.41 µM.
